Test results as given in ChEMBL document CHEMBL2331235, “Solphenazines A-F, glycosylated phenazines from Streptomyces sp. strain DL-93” (J Nat Prod, 2013).
The source made the active and inactive calls. No cut-off for these calls is given here.

What was measured:
Enterococcus faecalis = experiment: Antimicrobial activity against vancomycin-resistant Enterococcus faecalis ATCC 51299 by microbroth dilution assay; type: functional
Bacillus spizizenii = experiment: Antimicrobial activity against Bacillus subtilis ATCC 6633 by microbroth dilution assay; type: functional
Escherichia coli [1] = experiment: Antimicrobial activity against Escherichia coli ATCC 25922 by microbroth dilution assay; type: functional
Klebsiella pneumoniae = experiment: Antimicrobial activity against Klebsiella pneumoniae ATCC 13883 by microbroth dilution assay; type: functional
Pseudomonas aeruginosa = experiment: Antimicrobial activity against Pseudomonas aeruginosa ATCC 27853 by microbroth dilution assay; type: functional
Candida albicans = experiment: Antimicrobial activity against Candida albicans ATCC 10231 by microbroth dilution assay; type: functional
Streptomyces scabiei [2] = experiment: Antimicrobial activity against Streptomyces scabies NRRL B 2795 at 25 ug/disk after 2 days by disk diffusion assay; type: functional
In short: (§1)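 S. scabies grown 5 days in liquid ISP2, diluted 1:10 in molten ISP2 agar. Paper discs carrying 25 μg compound (applied in 20 μL methanol) were set on a thin agar layer and overlaid with 10 mL of the seeded agar (double-layer method). Plates were incubated 2 days at 30 °C, and inhibition zone diameters were measured.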

Staphylococcus aureus = experiment: Antimicrobial activity against methicillin-resistant Staphylococcus aureus ATCC 43300 by microbroth dilution assay; type: functional
[3] = (§2) Cytotoxicity against African green monkey Vero cells at 150 uM after 72 hrs by MTT assay; type: cell-based; conditions: chlorocebus sabaeus, Vero cells; read-out: GI
In short: (§3)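 Vero cells in MEM and HCT-116 cells in RPMI, each with 10% FBS, 1% penicillin–streptomycin and 1% Glutamax. Cells were seeded at 3.0 × 10^4 per well and left to adhere overnight. Medium was replaced, and compounds in DMSO were added to a final 150–0.1 μM. Cells were incubated 72 h at 37 °C in 4.5% CO2 (humidified), then viability was read by MTT.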

Streptomyces scabiei [4] = experiment: Antimicrobial activity against Streptomyces scabies LK 82 at 25 ug/disk after 2 days by disk diffusion assay; type: functional; in short: as §1
[5] = (§4) Cytotoxicity against human […] cells after 72 hrs by MTT assay; type: functional, cell-based; in short: as §3
Acinetobacter baumannii = experiment: Antimicrobial activity against Acinetobacter baumannii ATCC 19606 by microbroth dilution assay; type: functional; conditions: ATCC 19606 = CIP 70.34 = JCM 6841
Cryptococcus neoformans = experiment: Antimicrobial activity against Cryptococcus neoformans ATCC 66031 by microbroth dilution assay; type: functional
Escherichia coli [6] = experiment: Inhibition of Escherichia coli topoisomerase-2-mediated DNA cleavage after 15 mins by agarose gel electrophoresis
Vero [7] = experiment: Cytotoxicity against African green monkey Vero cells after 72 hrs by MTT assay; type: cell-based; conditions: Chlorocebus sabaeus; in short: as §3
[8] = molecular target: T1, Topoisomerase I (Bos taurus) (UniProt Q2HPH0); experiment: Inhibition of calf thymus topoisomerase-1-mediated supercoiled plasmid DNA relaxation after 15 mins by agarose gel electrophoresis
T1 sequence (whole entry): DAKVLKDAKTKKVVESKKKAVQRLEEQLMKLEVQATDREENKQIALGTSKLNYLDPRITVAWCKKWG
In short: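 Calf thymus Topo I (0.5 unit) with negatively supercoiled pBR322 (0.3 μg) in 50 mM Tris-HCl pH 7.5, 1 mM MgCl2, 0.5 mM DTT and 50 μg/mL BSA. Camptothecin was the control. Reactions ran 15 min at 37 °C and were stopped on ice with an EDTA/sarkosyl loading dye. Relaxed versus supercoiled DNA was resolved by agarose gel, in duplicate.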

[9] = molecular target: T1, Topoisomerase I (Bos taurus); experiment: Inhibition of calf thymus topoisomerase-1-mediated DNA intercalation using relaxed pBR322 after 15 mins
In short: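 Unwinding (intercalation) assay: relaxed pBR322 (0.3 μg) with 1 unit calf thymus Topo I in 50 mM Tris-HCl pH 7.5, 1 mM MgCl2, 0.5 mM DTT and 50 μg/mL BSA. Compound was added in DMSO, with ethidium bromide as control. After 15 min at 37 °C, reactions were treated with SDS and proteinase K and phenol-extracted. DNA was run on 1.2% agarose in TAE, and supercoiled DNA was quantified after staining.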

[10] = molecular target: T2, DNA topoisomerase 1 (Homo sapiens) (UniProt P11387); experiment: Inhibition of topoisomerase-1 (unknown origin)-mediated DNA cleavage after 15 mins by agarose gel electrophoresis
T2 sequence (whole entry): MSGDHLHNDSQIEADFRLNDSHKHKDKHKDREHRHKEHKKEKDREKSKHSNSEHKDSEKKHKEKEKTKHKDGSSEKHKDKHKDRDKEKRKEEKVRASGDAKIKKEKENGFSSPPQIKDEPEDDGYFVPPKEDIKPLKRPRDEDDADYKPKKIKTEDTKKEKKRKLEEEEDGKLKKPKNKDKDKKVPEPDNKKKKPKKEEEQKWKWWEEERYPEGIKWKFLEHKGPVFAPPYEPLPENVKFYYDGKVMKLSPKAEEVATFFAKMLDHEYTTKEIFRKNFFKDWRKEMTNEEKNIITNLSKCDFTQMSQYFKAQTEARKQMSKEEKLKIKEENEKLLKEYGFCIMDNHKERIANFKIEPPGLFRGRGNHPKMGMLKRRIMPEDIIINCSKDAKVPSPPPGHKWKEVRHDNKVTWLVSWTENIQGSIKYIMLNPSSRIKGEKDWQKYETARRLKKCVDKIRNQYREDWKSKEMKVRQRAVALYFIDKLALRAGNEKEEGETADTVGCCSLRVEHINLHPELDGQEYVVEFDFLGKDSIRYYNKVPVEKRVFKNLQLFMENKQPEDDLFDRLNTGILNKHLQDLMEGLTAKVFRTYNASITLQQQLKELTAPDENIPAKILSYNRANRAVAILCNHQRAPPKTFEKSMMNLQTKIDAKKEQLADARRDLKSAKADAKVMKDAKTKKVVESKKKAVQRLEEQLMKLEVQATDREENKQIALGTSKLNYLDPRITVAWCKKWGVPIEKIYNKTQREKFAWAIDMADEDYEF
In short: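 Topo I cleavage assay: 2 units Topo I with 0.3 μg pBR322 in the unwinding buffer, with camptothecin as control. Reactions ran 10 min at 37 °C, then SDS to 1% for 10 min, then 40 mM EDTA and 100 μg/mL proteinase K for 15 min at 37 °C. DNA was phenol-extracted and run on 1.2% agarose containing 0.5 μg/mL ethidium bromide. Nicked DNA was compared with and without compound, at least in duplicate.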

[11] = molecular target: DNA topoisomerase 2-alpha (Homo sapiens) (UniProt P11388); experiment: Inhibition of topoisomerase-2 (unknown origin)-mediated DNA cleavage […] by agarose gel electrophoresis
In short: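 Human Topo II cleavage assay: 5 units enzyme with 0.3 μg kDNA in the decatenation buffer without potassium glutamate, with etoposide as control. Reactions ran 10 min at 37 °C, then SDS to 1% for 10 min, then 40 mM EDTA and 100 μg/mL proteinase K for 1 h at 50 °C. Products were run on ethidium-containing 1.2% agarose. Linear DNA was compared with and without compound, at least in duplicate.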

Vero [12] = experiment: as §2; type: cell-based; conditions: chlorocebus sabaeus, vero, 72 h, 150 µM; in short: as §3
HCT16 = experiment: as §4; type: functional, cell-based; in short: as §3

Chain of DNA topoisomerase 2-alpha (Homo sapiens) (P11388 whole entry): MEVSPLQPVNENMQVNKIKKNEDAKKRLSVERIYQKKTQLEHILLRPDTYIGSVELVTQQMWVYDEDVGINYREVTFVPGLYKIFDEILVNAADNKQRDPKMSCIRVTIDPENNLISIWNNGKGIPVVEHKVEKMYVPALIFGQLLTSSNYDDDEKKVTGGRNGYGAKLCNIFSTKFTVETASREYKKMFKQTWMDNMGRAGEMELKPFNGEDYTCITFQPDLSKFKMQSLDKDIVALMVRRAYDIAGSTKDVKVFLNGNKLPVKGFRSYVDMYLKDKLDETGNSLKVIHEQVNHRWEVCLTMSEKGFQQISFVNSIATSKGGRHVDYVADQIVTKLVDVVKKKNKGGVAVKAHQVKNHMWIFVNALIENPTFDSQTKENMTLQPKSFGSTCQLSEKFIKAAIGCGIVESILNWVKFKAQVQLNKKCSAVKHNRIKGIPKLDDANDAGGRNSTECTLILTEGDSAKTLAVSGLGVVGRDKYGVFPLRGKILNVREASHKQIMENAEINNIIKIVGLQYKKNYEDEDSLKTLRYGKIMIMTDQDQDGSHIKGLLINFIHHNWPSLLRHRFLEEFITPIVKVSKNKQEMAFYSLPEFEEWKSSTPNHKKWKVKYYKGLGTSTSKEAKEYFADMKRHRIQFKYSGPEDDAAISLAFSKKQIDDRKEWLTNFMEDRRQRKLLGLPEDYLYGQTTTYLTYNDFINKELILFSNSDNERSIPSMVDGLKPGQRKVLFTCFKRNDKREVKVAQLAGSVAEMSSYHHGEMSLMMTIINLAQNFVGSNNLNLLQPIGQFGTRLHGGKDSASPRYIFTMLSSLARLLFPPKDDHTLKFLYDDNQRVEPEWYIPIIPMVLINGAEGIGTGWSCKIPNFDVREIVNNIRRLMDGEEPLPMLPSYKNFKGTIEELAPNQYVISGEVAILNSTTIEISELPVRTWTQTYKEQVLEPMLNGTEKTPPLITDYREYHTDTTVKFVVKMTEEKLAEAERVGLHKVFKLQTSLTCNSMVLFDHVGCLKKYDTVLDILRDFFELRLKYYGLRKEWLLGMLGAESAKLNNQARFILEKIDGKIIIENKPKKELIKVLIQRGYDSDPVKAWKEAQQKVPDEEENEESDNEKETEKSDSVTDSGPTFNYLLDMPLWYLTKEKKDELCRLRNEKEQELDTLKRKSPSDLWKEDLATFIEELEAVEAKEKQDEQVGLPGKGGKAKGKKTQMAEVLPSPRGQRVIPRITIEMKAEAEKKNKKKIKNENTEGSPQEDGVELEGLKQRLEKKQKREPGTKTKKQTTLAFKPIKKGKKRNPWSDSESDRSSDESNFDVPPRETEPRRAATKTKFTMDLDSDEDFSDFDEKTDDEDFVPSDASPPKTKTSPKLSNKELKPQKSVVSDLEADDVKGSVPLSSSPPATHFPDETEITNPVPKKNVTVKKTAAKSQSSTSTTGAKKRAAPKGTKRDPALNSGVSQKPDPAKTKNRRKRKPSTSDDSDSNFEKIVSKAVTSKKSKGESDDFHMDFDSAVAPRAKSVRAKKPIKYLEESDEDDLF

SMILES	MIC (Enterococcus faecalis) [mg/L]	MIC (Bacillus spizizenii) [mg/L]	MIC (Escherichia coli [1]) [mg/L]	MIC (Klebsiella pneumoniae) [mg/L]	MIC (Pseudomonas aeruginosa) [mg/L]	MIC (Candida albicans) [mg/L]	Activity (Streptomyces scabiei [2])	MIC (Staphylococcus aureus) [mg/L]	Activity (Streptomyces scabiei [4])	EC50 [5] [µM]	MIC (Acinetobacter baumannii) [mg/L]	MIC (Cryptococcus neoformans) [mg/L]	Activity (Vero [12])	Activity (HCT16)	also measured
CC(=O)O[C@@H]1[C@@H](O)[C@H](C)O[C@@H](OC(=O)c2cccc3nc4c(C(=O)O[C@@H]5O[C@@H](C)[C@H](O)[C@@H](O)[C@H]5O)cccc4nc23)[C@@H]1O [SOPHENAZINE B]	> 25	> 25	> 25	> 25	> 25	> 25	inactive	> 25	inactive	52	> 25	> 25	–	–	inhibition at 72 h, 150 µM [3]: 30%
C[C@@H]1O[C@@H](OC(=O)c2cccc3nc4c(C(=O)O[C@@H]5O[C@@H](C)[C@H](O)[C@@H](O)[C@H]5O)cccc4nc23)[C@H](O)[C@H](O)[C@H]1O [SOPHENAZINE A]	> 25	> 25	> 25	> 25	> 25	> 25	inactive	> 25	inactive	18	> 25	> 25	–	–	inhibition (Escherichia coli [6]): inactive; EC50 (Vero [7]): 84 µM; inhibition [8]: inactive; inhibition [9]: inactive; inhibition [10]: inactive; inhibition [11]: inactive
O=C(O)c1cccc2nc3c(C(=O)O)cccc3nc12	> 25	> 25	> 25	> 25	> 25	> 25	inactive	> 25	inactive	–	> 25	> 25	Non-toxic	inactive	–
CC(=O)O[C@@H]1[C@@H](O)[C@H](C)O[C@@H](OC(=O)c2cccc3nc4c(C(=O)O[C@@H]5O[C@@H](C)[C@H](O)[C@@H](OC(C)=O)[C@H]5O)cccc4nc23)[C@@H]1O [SOPHENAZINE C]	> 25	> 25	> 25	> 25	> 25	> 25	inactive	> 25	inactive	–	> 25	> 25	–	–	–
C[C@@H]1O[C@@H](OC(=O)c2cccc3nc4c(O[C@@H]5O[C@@H](C)[C@H](O)[C@@H](O)[C@H]5O)cccc4nc23)[C@H](O)[C@H](O)[C@H]1O [SOPHENAZINE D]	> 25	> 25	> 25	> 25	> 25	> 25	inactive	> 25	inactive	–	> 25	> 25	Non-toxic	inactive	–
